Experimental data taken from ChEMBL document CHEMBL1649062, “Integration of lead optimization with crystallography for a membrane-bound ion channel target: discovery of a new class of AMPA receptor positive allosteric modulators” (J Med Chem, 2011).
Calls of active or inactive are those of the source.

Columns and labels:
[1] = Volume of distribution at steady state in cynomolgus monkey at 0.25 mg/kg, iv and 1 mg/kg, po; format: ADME, organism-based, Macaca fascicularis; settings: in vivo, read-out: Vdss
Summary of the method: (§1)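 Male animals, n = 3 per species, given single iv and oral doses: Sprague-Dawley rat 2.5 iv / 3 po mg/kg; beagle dog 0.25 / 0.5; Göttingen minipig 0.5 / 1; cynomolgus monkey 0.25 / 1. Blood sampled; Vss from iv; bioavailability and Vss as mean [range]; Tmax as median [range].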

Rattus norvegicus [2] = assay: Cognitive enhancing effect in Lister Hooded rat assessed as reversal of 24 hrs delay-induced cognitive deficit at 1 mg/kg, ip by novel object recognition test
[3] = Tmax in Gottingen minipig at 1 mg/kg, po; format: ADME, organism-based, Sus scrofa; parameters: dose 1 mg/kg, route oral; settings: pig, in vivo; summary of the method: as §1
Brain [4] = assay: Drug level in Lister Hooded rat assessed per gram of tissue at 0.1 mg/kg, ip; format: ADME, organism-based; parameters: dose 0.1 mg/kg, route intraperitoneal; settings: in vivo
Summary of the method: (§2)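 Male Lister Hooded rats (n = 9-12/group) tested for reversal of a 24 h delay-induced deficit in novel object recognition. Significant doses flagged. Brain concentrations measured in the study animals at the end of the test.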

Rattus norvegicus [5] = assay: Hepatic blood flow in Sprague-Dawley rat at 2.5 mg/kg, iv and 3 mg/kg, po; format: ADME, organism-based, Liver; settings: in vivo
Summary of the method: (§3)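 Male animals, n = 3 per species, given single iv and oral doses. Values are mean and range. Blood clearance is also expressed as % of liver blood flow, taken as (mL/min)/kg: rat 85, dog 31, minipig 30, cynomolgus monkey 44.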

[6] = Half life in Sprague-Dawley rat at 3 mg/kg, po; format: ADME, organism-based; parameters: dose 3 mg/kg, route oral; settings: in vivo
[7] = Half life in cynomolgus monkey at 1 mg/kg, po; format: ADME, organism-based, Macaca fascicularis; parameters: dose 1 mg/kg, route oral; settings: in vivo
[8] = Half life in Gottingen minipig at 0.5 mg/kg, iv; format: ADME, organism-based, Sus scrofa; parameters: dose 0.5 mg/kg, route intravenous; settings: pig, in vivo; summary of the method: as §3
[9] = Distribution coefficient, log D of the compound; format: physicochemical; settings: octanol/water
[10] = Tmax in Swiss Beagle dog at 0.5 mg/kg, po; format: ADME, organism-based, Canis lupus familiaris; parameters: dose 0.5 mg/kg, route oral; settings: in vivo; summary of the method: as §1
[11] = Cmax in cynomolgus monkey at 1 mg/kg, po; format: ADME, organism-based, Macaca fascicularis; parameters: dose 1 mg/kg, route oral; settings: in vivo
[12] = Oral bioavailability in cynomolgus monkey at 1 mg/kg; format: ADME, organism-based, Macaca fascicularis; settings: in vivo; summary of the method: as §1
Brain [13] = assay: Drug level in Lister Hooded rat assessed per gram of tissue at 30 mg/kg, ip; format: ADME, organism-based; parameters: dose 30 mg/kg, route intraperitoneal; settings: in vivo
Summary of the method: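 Male Lister Hooded rats pretreated 30 min before the maximal electroshock threshold test with compound or saline vehicle; picrotoxin served as positive control. Corneal current applied, CC50 about 60-70 mA, 0.1 ms. Brain levels measured in satellite rats sampled immediately after testing.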

[14] = Oral bioavailability in Swiss Beagle dog at 0.5 mg/kg; format: ADME, organism-based, Canis lupus familiaris; settings: in vivo; summary of the method: as §1
[15] = Plasma protein binding in rat at 3 mg/kg, po; format: ADME, organism-based; parameters: dose 3 mg/kg, route oral; settings: read-out: PPB (converted)
[16] = Oral bioavailability in Gottingen minipig at 1 mg/kg; format: ADME, organism-based, Sus scrofa; settings: pig, in vivo; summary of the method: as §1
Glutamate receptor 2 [17] = biological target: T1, Glutamate receptor 2 (Homo sapiens, UniProt P42262); assay: Allosteric modulation of human recombinant GluA2 receptor flip isoform expressed in HEK293 cells assessed as potentiation of glutamate-induced calcium influx by Fluo-4/FLIPR method; format: cell-based
Summary of the method: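 Stable GluA2 flip (unedited) cell line grown in DMEM/F12 with 10% FBS and seeded to confluence 2-3 days before use. Cells washed in HEPES buffer (pH 7.3) and loaded with 2 μM Fluo-4 AM for 60 min at room temperature. On FLIPR, compound was added 5 min before 100 μM glutamate. pEC50 and asymptotic maximum are relative to the maximal response to cyclothiazide, n ≥ 3.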

[18] = Cmax in Gottingen minipig at 1 mg/kg, po; format: ADME, organism-based, Sus scrofa; parameters: dose 1 mg/kg, route oral; settings: pig, in vivo
Hepatocyte [19] = assay: Intrinsic clearance in cryopreserved rat hepatocytes assessed per gram of tissue; format: ADME, cell-based, Liver
Summary of the method: (§4)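 Cryopreserved hepatocytes at 70 000 cells/mL; intrinsic clearance expressed per gram of liver; single determination (human also n = 3).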

[20] = Intrinsic clearance in cryopreserved dog hepatocytes assessed per gram of tissue; format: ADME, cell-based, Canis lupus familiaris, Liver, Hepatocyte; summary of the method: as §4
[21] = Clearance in cynomolgus monkey at 0.25 mg/kg, iv and 1 mg/kg, po; format: ADME, organism-based, Macaca fascicularis; settings: in vivo; summary of the method: as §3
Rattus norvegicus [22] = assay: Neurotoxicity in Lister Hooded rat assessed proconvulsant effect at 30 mg/kg, ip by MEST test; format: toxicity, organism-based; parameters: dose 30 mg/kg, route intraperitoneal; settings: in vivo
Summary of the method: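 Male Lister Hooded rats pretreated with compound, saline vehicle or picrotoxin 30 min before corneal electroshock (CC50 about 60–70 mA, 0.1 ms); tonic and tonic-clonic seizure threshold scored; brain concentrations taken from satellite rats sampled right after testing.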

Glutamate receptor 2 [23] = biological target: T1, Glutamate receptor 2; assay: Allosteric modulation of human recombinant GluA2 receptor flip isoform expressed in HEK293 cells assessed as potentiation of glutamate-induced calcium influx by Fluo-4/FLIPR method relative to cyclothiazide; format: cell-based
Summary of the method: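 Stable GluA2 flip (unedited) cells seeded to confluence 2-3 days before assay; washed in HEPES buffer (145 NaCl, 5 KCl, 2 CaCl2, 1 MgCl2, 5.5 glucose, pH 7.3), loaded with 2 μM Fluo4-AM 60 min at room temperature. FLIPR dual addition: compound 5 min before 100 μM glutamate; fluorescence rise expressed against maximal cyclothiazide response, fitted pEC50 and Asym max; n ≥ 3.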

Glutamate receptor 2 [24] = biological target: T1, Glutamate receptor 2; assay: Allosteric modulation of human recombinant GluA2 receptor flip isoform expressed in HEK293 cells at 100 nM by whole cell patch-clamp electrophysiology; format: cell-based
Summary of the method: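 Perforated-patch (amphotericin B) voltage clamp of HEK293 cells stably expressing human GluA2 flip (unedited) homotetramers, held at -60 mV. Extracellular solution in mM: 140 NaCl, 2 KCl, 1 MgCl2, 2 CaCl2, 12 HEPES, 10 D-glucose, pH 7.35. Currents evoked by 1 mM glutamate; compound at 100 nM or 10 μM. Read-out is percent increase in charge transfer (area under curve).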

[25] = Tmax in cynomolgus monkey at 1 mg/kg, po; format: ADME, organism-based, Macaca fascicularis; parameters: dose 1 mg/kg, route oral; settings: in vivo; summary of the method: as §1
[26] = Half life in Sprague-Dawley rat at 2.5 mg/kg, iv; format: ADME, organism-based; parameters: dose 2.5 mg/kg, route intravenous; settings: in vivo; summary of the method: as §3
[27] = Half life in Swiss Beagle dog at 0.5 mg/kg, po; format: ADME, organism-based, Canis lupus familiaris; parameters: dose 0.5 mg/kg, route oral; settings: in vivo
Brain [28] = assay: Brain tissue binding in rat at 3 mg/kg, po; format: ADME, organism-based; parameters: dose 3 mg/kg, route oral; settings: in vivo
[29] = Cmax in Sprague-Dawley rat at 3 mg/kg, po; format: ADME, organism-based; parameters: dose 3 mg/kg, route oral; settings: in vivo
[30] = Volume of distribution at steady state in Gottingen minipig at 0.5 mg/kg, iv and 1 mg/kg, po; format: ADME, organism-based, Sus scrofa; settings: pig, in vivo, read-out: Vdss; summary of the method: as §1
[31] = Clearance in Gottingen minipig at 0.5 mg/kg, iv and 1 mg/kg, po; format: ADME, organism-based, Sus scrofa; settings: pig, in vivo; summary of the method: as §3
[32] = Volume of distribution at steady state in Sprague-Dawley rat at 2.5 mg/kg, iv and 3 mg/kg, po; format: ADME, organism-based; settings: in vivo, read-out: Vdss; summary of the method: as §1
[33] = Apparent permeability of the compound; format: ADME; settings: not told
Summary of the method: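 Artificial membrane permeability: donor holds 10 mM sample in pH 7.05 phosphate buffer with 0.5% hydroxypropylcyclodextrin. Membrane is 1.8% phosphatidylcholine and 1% cholesterol in decane. Donor and acceptor concentrations measured by LCMS after 3 h at room temperature; permeability expressed in nm/s.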

[34] = Cmax in Swiss Beagle dog at 0.5 mg/kg, po; format: ADME, organism-based, Canis lupus familiaris; parameters: dose 0.5 mg/kg, route oral; settings: in vivo
[35] = Half life in Gottingen minipig at 1 mg/kg, po; format: ADME, organism-based, Sus scrofa; parameters: dose 1 mg/kg, route oral; settings: pig, in vivo
[36] = Intrinsic clearance in cryopreserved minipig hepatocytes assessed per gram of tissue; format: ADME, cell-based, Sus scrofa, Liver, Hepatocyte; settings: pig; summary of the method: as §4
Brain [37] = assay: Drug level in Lister Hooded rat assessed per gram of tissue at 1 mg/kg, ip; format: ADME, organism-based; parameters: dose 1 mg/kg, route intraperitoneal; settings: in vivo; summary of the method: as §2
Hepatocyte [38] = assay: Intrinsic clearance in cryopreserved human hepatocytes assessed per gram of tissue; format: ADME, cell-based, Liver; summary of the method: as §4

T1 sequence (P42262 whole entry, canonical isoform): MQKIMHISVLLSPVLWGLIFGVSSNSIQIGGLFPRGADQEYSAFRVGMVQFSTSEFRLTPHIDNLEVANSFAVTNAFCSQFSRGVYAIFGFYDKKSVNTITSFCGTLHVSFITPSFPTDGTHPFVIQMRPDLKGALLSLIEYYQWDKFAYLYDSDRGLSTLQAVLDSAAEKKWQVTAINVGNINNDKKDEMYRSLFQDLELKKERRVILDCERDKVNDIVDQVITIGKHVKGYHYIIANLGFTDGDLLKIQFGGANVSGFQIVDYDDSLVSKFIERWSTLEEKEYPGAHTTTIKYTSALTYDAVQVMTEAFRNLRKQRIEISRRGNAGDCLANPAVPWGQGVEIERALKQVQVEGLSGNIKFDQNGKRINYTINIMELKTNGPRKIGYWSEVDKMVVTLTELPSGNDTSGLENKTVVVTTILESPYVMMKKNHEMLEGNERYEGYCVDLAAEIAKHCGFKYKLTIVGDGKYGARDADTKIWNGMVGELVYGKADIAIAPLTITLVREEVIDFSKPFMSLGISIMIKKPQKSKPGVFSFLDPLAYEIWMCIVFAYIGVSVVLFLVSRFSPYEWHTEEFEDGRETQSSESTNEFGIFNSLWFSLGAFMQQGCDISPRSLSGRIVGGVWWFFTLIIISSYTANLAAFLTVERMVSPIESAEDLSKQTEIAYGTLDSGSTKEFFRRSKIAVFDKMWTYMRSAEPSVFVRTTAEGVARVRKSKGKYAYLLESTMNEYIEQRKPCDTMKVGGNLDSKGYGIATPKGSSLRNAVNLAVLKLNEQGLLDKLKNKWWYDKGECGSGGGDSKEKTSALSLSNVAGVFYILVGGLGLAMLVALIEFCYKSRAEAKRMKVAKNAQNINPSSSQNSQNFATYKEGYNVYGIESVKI

- Vd [1]: 1.6 L/kg
- Tmax [3]: 0.5 h
- Drug uptake (Brain [4]): 9 ng/g
- QH (Rattus norvegicus [5]): 47%
- half-life [6]: 2.3 h
- half-life [7]: 1.4 h
- half-life [8]: 1.6 h
- logD [9]: 3
- Tmax [10]: 0.6 h
- Cmax [11]: 5 ng/mL
- bioavailability [12]: 2%
- Drug uptake (Brain [13]): 4686 ng/g
- bioavailability [14]: 12%
- fraction unbound [15]: 0.01
- bioavailability [16]: 13%
- EC50 (Glutamate receptor 2 [17]): 10 µM
- Cmax [18]: 29 ng/mL
- CL (Hepatocyte [19]): 2.3 mL/min/g
- CL [20]: 2.6 mL/min/g
- clearance [21]: 38 mL/min/kg
- Activity (Glutamate receptor 2 [23]): 123%
- Activity (Glutamate receptor 2 [24]): 21%
- Tmax [25]: 1 h
- half-life [26]: 1.4 h
- half-life [27]: 0.9 h
- Brain tissue binding (% bound) (Brain [28]): 99.4%
- Cmax [29]: 245 ng/mL
- Vd [30]: 3.2 L/kg
- clearance [31]: 23 mL/min/kg
- Vd [32]: 4.8 L/kg
- Papp [33]: 41.5 ×10⁻⁶ cm/s
- Cmax [34]: 14 ng/mL
- half-life [35]: 4.5 h
- CL [36]: 7 mL/min/g
- Drug uptake (Brain [37]): 97 ng/g
- CL (Hepatocyte [38]): 1.2 mL/min/g
SMILES: O=C(c1ccc(-n2nc(C(F)(F)F)c3c2CCCC3)cc1)N1CCCC1
- Activity (Rattus norvegicus [2]): Active
- Activity (Rattus norvegicus [22]): Non-toxic
